Screening data as filed in PubChem BioAssay.
The list is not random: actives were taken first. Their share in the collection is about 4.9%.
WT yeast gro inh = growth inhibition of WT yeast, mitochondrial fusion screen; mitochondrial fusion phenotypic screen, WT strain; inhibition, % at 10 µM; hit rate 2.1% among 190,000; AID 1362; in the data active = inhibition above about 58%; tested in S. cerevisiae
NPY Y2 blocker = NPY-Y2 (human) receptor antagonism | AID 793 | hit rate 0.99% among 140,000 | inhibition, % at 2.7 µM | NPY-Y2 expressing cells, antagonist mode | P49146
NPY1 pot ag = potentiators or agonists of human neuropeptide Y receptor Y1 | P25929 | NPY-Y1 expressing cells, potentiator/agonist activation | activation, % at 3.6 µM | hit rate 0.37% among 220,000; in the data active = activation above about 33%, passing the limit was not always enough;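 note: cells stimulated with NPY at EC10 then isoproterenol at EC100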
Target sequence (P25929 whole entry, looked up): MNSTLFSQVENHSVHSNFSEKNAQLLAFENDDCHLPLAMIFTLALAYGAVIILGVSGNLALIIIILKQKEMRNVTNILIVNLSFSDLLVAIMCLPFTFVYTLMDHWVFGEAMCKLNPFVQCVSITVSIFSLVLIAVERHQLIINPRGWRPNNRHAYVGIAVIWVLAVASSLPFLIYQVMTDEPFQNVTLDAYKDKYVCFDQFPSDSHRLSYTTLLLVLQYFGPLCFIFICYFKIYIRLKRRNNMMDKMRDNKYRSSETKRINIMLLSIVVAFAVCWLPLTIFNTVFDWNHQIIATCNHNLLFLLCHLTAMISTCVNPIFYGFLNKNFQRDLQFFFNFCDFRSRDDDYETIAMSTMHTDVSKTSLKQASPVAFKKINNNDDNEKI
RAM inhibit = yeast RAM network inhibition | S. cerevisiae dse1pr::URA3 reporter, 5-FOA growth OD615, 2 d; analog-sensitive cbk1-as2 kinase mutant strain | inhibition, % at 50 µM | hit rate 1.8% among 190,000 | AID 868;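 active = inhibition above a set limit, 3 SD over mean compound inhibition, cut at about 8.4% in these data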;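 note: inhibition rescues growth on 5-FOA so higher OD means more RAM inhibition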
NPY2 pot ag = human NPY-Y2 potentiation or agonism, primary screen; hit rate 0.45% among 220,000; AID 1359; cells expressing NPY-Y2, potentiator/agonist read-out; activation, % at 3.6 µM; in the data active = activation above about 27%;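 note: cells stimulated with NPY near EC25 plus isoproterenol at EC100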
NPY-Y1 antag = NPY-Y1 (human) receptor antagonism. HEK293-CNG Y1 cells, membrane potential fluorescence; NPY at EC95, then isoproterenol. inhibition, % at 3.6 µM. P25929. hit rate 1% among 200,000;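 active = inhibition above the campaign mean inhibition of all tested compounds plus 3 SD, cut at about 20% in these data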
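Material: HEK293 Y1/CNG channel cell line; also added: NPY (25 nM), isoproterenol (1 µM), Ro 20-1724 (25 µM); doses: one concentration, 3.6 µM, in 0.4% DMSO; schedule: compound incubation 1 h at room temperature, readout 45 min post-stimulation; technique: membrane potential fluorescence; measure: fluorescence ratio normalized to % inhibition between controls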
NPY-Y1 ant conf = confirmation of human neuropeptide Y receptor Y1 antagonists | shares compounds with NPY-Y1 antag | HEK293-CNG NPY-Y1, membrane potential fluorescence, cAMP; NPY challenge against isoproterenol-raised cAMP | inhibition, % at 3.6 µM | hit rate 21% among 1,200; in the data active = inhibition above about 20%
NPY-Y2 antag ct = human NPY-Y2 antagonism in NPY-Y1 counter-screen. inhibition, % at 3.6 µM. hit rate 28% among 1,200. shares compounds with NPY-Y1 antag. HEK293 NPY-Y2 CNG membrane potential fluorescence; cells given NPY, then isoproterenol
A number is an active result; n = inactive; x = no result given. Cut-off read from the data, not from the text of the source, unless noted: active = inhibition above about 17%; inactive = the rest.

SMILES | WT yeast gro inh | NPY Y2 blocker | NPY1 pot ag | RAM inhibit | NPY2 pot ag | NPY-Y1 antag | NPY-Y1 ant conf | NPY-Y2 antag ct
Cc1ccc2[nH]c(=O)c(CN(CCCN(C)C)C(=O)Nc3ccc(F)cc3)cc2c1 | n | x | n | n | n | n | x | x
Cc1cccn2c(CNC3CCCc4ccccc43)c(C(=O)N3CCCCC3)nc12 (configuration not stated) | n | x | n | n | n | 24 | n | n
Cc1ccc(S(=O)(=O)Nc2ccc(S(=O)(=O)NC(C)(C)C)cc2)cc1 | n | n | n | n | n | n | x | x
Cc1ccc(S(=O)(=O)N2CCC(=O)N(C(CO)Cc3ccccc3)CC2)cc1 (configuration not stated) | n | n | n | n | n | n | x | x
Cc1cccc2cc(CN(Cc3ccco3)C(=O)Nc3cccc(C#N)c3)c(Cl)nc12 | n | n | n | n | n | 34 | n | n
Cc1ccc(NCc2nnc(SCC(=O)O)n2Cc2ccccc2)cc1Cl | n | x | n | n | n | n | x | x
Cc1nc(NCCc2ccccc2F)c(C#N)c(C)c1[N+](=O)[O-] | n | n | n | n | n | 29 | n | n
Oc1cccc(C(O)CNCc2ccc(-c3ccccc3)cc2)c1 (configuration not stated) | n | x | n | n | n | n | x | x
CCn1cc([N+](=O)[O-])c(C(=O)N2CCN(C(=O)c3ccco3)CC2)n1 | n | n | n | n | n | n | x | x
Cc1ccc(CNC(=O)c2ccc(NS(=O)(=O)c3c(C)noc3C)cc2)cc1 | n | n | n | n | n | 28 | n | n
CC(=O)c1cccc(NC(=S)NC(=O)c2ccc(Br)cc2)c1 | n | n | n | n | n | n | x | x
CCc1nc(N2CCN(C(=O)c3ccccc3)CC2)c2c3c(sc2n1)CCCC3 | n | x | n | n | n | 22 | n | n
COc1ccc(-c2noc(CCCOc3ccccc3)n2)cc1OC | n | n | n | n | n | 25 | n | n
O=c1c(-c2nnc(SCc3ccc(Cl)cc3)o2)cccn1Cc1ccccc1 | n | n | n | n | n | n | x | x
COc1cccc(C(=O)C2CCCN(Cc3cccn3-c3ccccn3)C2)c1 (configuration not stated) | n | x | n | n | n | 37 | 35 | 30
CSCCC(NC(=O)c1ccco1)C(=O)OC(C)C(=O)NC(=O)NC1CCCCC1 (configuration not stated) | n | n | n | n | n | 25 | n | n
Cc1ccc(NC(=O)COc2ccc(-c3nnco3)cc2)cc1S(=O)(=O)N1CCOCC1 | n | x | n | n | n | n | x | x
Cc1ccc(O)c(N=NC2=C(O)CC(C)(C)CC2=O)c1 | n | n | n | n | n | n | x | x
O=C(c1ccc(C(F)(F)F)cc1)C1CCCN(Cc2cccn2-c2ncccn2)C1 (configuration not stated) | n | x | n | n | n | 23 | n | 18
COc1ccc(C(=O)C2CCCN(Cc3cccn3-c3ccccn3)C2)cc1F (configuration not stated) | n | x | 55 | n | 45 | 22 | n | n
CCOc1ccc(OCC)c(S(=O)(=O)NCc2ccc3c(c2)OCO3)c1 | n | x | x | n | x | x | x | x
CC1Cc2ccccc2N1C(=S)NC(=O)c1ccc(Cl)cc1Cl (configuration not stated) | 60 | n | n | n | n | 25 | n | n
O=C(COC(=O)c1ccccc1C(=O)c1ccccc1)NCc1ccc(F)cc1 | n | x | n | n | n | n | x | x
CCCC/C(C)=N/NC(=O)Nc1ccccc1 | n | n | n | n | n | n | x | x
CCOC(=O)C(CCCCCCP(=O)(c1ccccc1)c1ccccc1)NC(C)=O (configuration not stated) | x | x | n | x | n | x | x | x
SMILES | WT yeast gro inh | NPY Y2 blocker | NPY1 pot ag | RAM inhibit | NPY2 pot ag | NPY-Y1 antag | NPY-Y1 ant conf | NPY-Y2 antag ct
CCOC(=O)c1c(-c2ccccc2)csc1NC(=O)CSc1nc(C)cc(C)n1 | n | n | n | n | n | 20 | n | n
CCCC(c1nnnn1C(C)(C)C)N1CCN(Cc2ccccc2OC)CC1 (configuration not stated) | n | x | n | n | n | 22 | n | n
COC(=O)c1sccc1NC(=O)CSc1cccc(Cl)c1Cl | n | n | n | 8.7 | n | 24 | n | n
CC12CN(C(=O)c3ccco3)CC(c3ccccc3)(CN(C(=O)c3ccco3)C1)C2=O | n | n | n | n | n | n | x | x
Cc1ccc(-n2cccn2)c(CN2CCCC(C(=O)c3sccc3C)C2)c1 (configuration not stated) | n | x | n | n | n | 72 | 32 | 38
CCOC(=O)Cc1csc(NS(=O)(=O)c2ccccc2)n1 | n | n | n | n | n | n | x | x
Cc1ncc(CCl)c2c1OC(C)(C)OC2 | n | n | n | n | n | n | x | x
CCC(C(=O)OCC(=O)Nc1cc(OC)ccc1OC)c1ccccc1 (configuration not stated) | n | x | n | n | n | n | x | x
CCOc1ccc2nc(SCC(=O)NCc3ccco3)sc2c1 | n | n | n | n | n | n | x | x
O=C(NC(N1CCOCC1)C(Cl)(Cl)Cl)c1ccc(F)cc1 (configuration not stated) | n | x | n | n | n | 53 | n | n
CCc1ccc(-c2csc(NC(=O)C3CC(=O)N(c4ccc5c(c4)OCCO5)C3)n2)cc1 (configuration not stated) | n | n | n | n | n | n | x | x
Cc1ccc(C(C)C)c(OCCCN(C)Cc2ccccc2)c1 | n | n | n | n | n | 32 | n | 18
C=CCOc1ccccc1CN1CCC(CO)(CCOc2ccccc2)CC1 | n | x | n | n | n | 27 | n | n
O=C(OCC(=O)N1N=C(c2ccc(Cl)cc2)CC1c1ccco1)c1ccccc1O (configuration not stated) | n | n | n | n | n | 22 | n | n
OCCCn1c(-c2ccccc2)nc(=S)c2c1CCCC2 | n | n | n | n | n | n | x | x
COc1cc(/C=N/NC(=O)CC2C(=O)NN=C2C)ccc1O (configuration not stated) | x | x | n | x | n | x | x | x
COc1ccc(-n2c(Cc3cccn3C)nnc2SCC(=O)Nc2ccc(Cl)cc2)cc1 | n | n | n | n | n | n | x | x
Cc1nn2c(-c3ccccc3)ccnc2c1-c1ccccc1 | n | n | n | n | n | n | x | x
CC(C)Oc1cccc(C(=O)C2CCCN(Cc3cccn3-c3ccccn3)C2)c1 (configuration not stated) | n | x | n | n | n | 49 | 44 | 40
